Reference: ChEMBL document CHEMBL3046176, “Synthesis, crystal structure, and biological activities of 2-cyanoacrylates containing furan or tetrahydrofuran moieties” (2007)

Key:
Assay type in all cases: functional
Digitaria sanguinalis [1] = test: Herbicidal activity against hairy crabgrass Digitaria sanguinalis (hairy crabgrass) assessed as herbicidal damage at 1.5 kg/ha measured after postemergence treatment; settings: post-emergence
Procedure, shortened: (§1)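 Seeds were sown in 6 cm boxes of artificial mixed soil, covered with plastic film until emergence, and grown in a greenhouse. Sprays were applied right after sowing (preemergence) or after the first true leaf expanded (postemergence). Controls received the same amount of water/DMF/Tween 20. Above-ground fresh weight was taken 10 days after treatment, in triplicate, as % damage versus control.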

Brassica napus [2] = test: Herbicidal activity against rape Brassica napus (oilseed rape) assessed as herbicidal damage at 1.5 kg/ha measured after postemergence treatment; settings: post-emergence; procedure, shortened: as §1
Cucumis sativus = test: Plant growth regulatory activity in Cucumis sativus (cucumber) seed assessed as number of root at 10 mg/L at 26 degC measured after 5 days
Procedure, shortened: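 Cucumber seeds were incubated at 26 °C in the dark for 72 h, then 10 cotyledons were excised and treated. Incubation continued at 26 °C in the dark for 5 days. Roots were counted, with water-only controls, in triplicate.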

Amaranthus retroflexus [3] = test: Herbicidal activity against Amaranthus retroflexus assessed as herbicidal damage at 1.5 kg/ha measured after preemergence treatment; settings: pre-emergence; procedure, shortened: as §1
Amaranthus retroflexus [4] = test: Herbicidal activity against Amaranthus retroflexus assessed as herbicidal damage at 1.5 kg/ha measured after postemergence treatment; settings: post-emergence; procedure, shortened: as §1
Alternaria solani = test: Antifungal activity against Alternaria solani assessed as inhibition of mycelium growth at 50 mg/L at 26 degC measured after 72 hr
Procedure, shortened: (§2)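 Mycelium growth assay on agar. 1 mL test solution (50 mg/L) was poured into a 9 cm plate with 9 mL agar medium. Controls used sterile water in its place. A 4 mm plug from the margin of an actively growing colony was placed in the centre and incubated at 26 °C. Hyphal diameter was measured over 72 h, in triplicate. Inhibition % = (control diameter − treated diameter)/control diameter.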

Medicago sativa [5] = test: Herbicidal activity against Medicago sativa (alfalfa) assessed as herbicidal damage at 1.5 kg/ha measured after postemergence treatment; settings: post-emergence; procedure, shortened: as §1
Mycosphaerella arachidis = test: Antifungal activity against Mycosphaerella arachidis assessed as inhibition of mycelium growth at 50 mg/L at 26 degC measured after 72 hr; procedure, shortened: as §2
Brassica napus [6] = test: Herbicidal activity against rape Brassica napus (oilseed rape) assessed as herbicidal damage at 1.5 kg/ha measured after preemergence treatment; settings: pre-emergence; procedure, shortened: as §1
Digitaria sanguinalis [7] = test: Herbicidal activity against hairy crabgrass Digitaria sanguinalis (hairy crabgrass) assessed as herbicidal damage at 1.5 kg/ha measured after preemergence treatment; settings: pre-emergence; procedure, shortened: as §1
Medicago sativa [8] = test: Herbicidal activity against Medicago sativa (alfalfa) assessed as herbicidal damage at 1.5 kg/ha measured after preemergence treatment; settings: pre-emergence; procedure, shortened: as §1
Fusarium graminearum = test: Antifungal activity against Fusarium graminearum assessed as inhibition of mycelium growth at 50 mg/L at 26 degC measured after 72 hr
Procedure, shortened: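 Mycelium growth test on agar plates: 1 mL test solution (50 mg/L) mixed with 9 mL agar medium; sterile water in place of test solution for controls. 4 mm inocula cut from margins of actively growing colonies, placed at plate centre, incubated at 26 °C; mycelium diameter measured over 72 h. Inhibition % from mean hyphal diameter against control. Triplicate.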

Cladosporium cucumerinum = test: Antifungal activity against Cladosporium cucumerinum assessed as inhibition of mycelium growth at 50 mg/L at 26 degC measured after 72 hr; procedure, shortened: as §2
[9] = test system: Botryosphaeria berengeriana; test: Antifungal activity against Botryosphaeria berengeriana assessed as inhibition of mycelium growth at 50 mg/L at 26 degC measured after 72 hr; procedure, shortened: as §2

Row | SMILES | inhibition at 1500 g/ha (Digitaria sanguinalis [1]) | inhibition at 1500 g/ha (Brassica napus [2]) | Activity (Cucumis sativus) | inhibition at 1500 g/ha (Amaranthus retroflexus [3]) | inhibition at 1500 g/ha (Amaranthus retroflexus [4]) | inhibition at 50 µg/mL (Alternaria solani) | inhibition at 1500 g/ha (Medicago sativa [5]) | inhibition at 50 µg/mL (Mycosphaerella arachidis) | inhibition at 1500 g/ha (Brassica napus [6]) | inhibition at 1500 g/ha (Digitaria sanguinalis [7]) | inhibition at 1500 g/ha (Medicago sativa [8]) | inhibition at 50 µg/mL (Fusarium graminearum) | inhibition at 50 µg/mL (Cladosporium cucumerinum) | inhibition at 50 µg/mL [9]
1 | CCOCCOC(=O)/C(C#N)=C(\NCc1ccoc1)C(C)C | 0% | 51.9% | 11.4% | 22.1% | 27.4% | 25% | 13.2% | 30.4% | 0% | 33.6% | 10.5% | 0% | 13.2% | 22.7%
2 | CCOCCOC(=O)/C(C#N)=C(/NCc1ccco1)SC | 13.1% | 22.9% | 14.4% | 10.5% | 30.2% | 25% | 18.6% | 16.1% | 20.7% | 37.8% | 0% | 36.7% | 15.8% | 22.7%
3 | CCOCCOC(=O)/C(C#N)=C(/C)NCc1ccco1 | 17.2% | 20.1% | -0.6% | 3.2% | 32.3% | 0% | 5.4% | 44.6% | 8.5% | 42.1% | 12% | 46.7% | 21.1% | 22.7%
4 | CCC/C(NCc1ccco1)=C(\C#N)C(=O)OCCOCC | 1% | 22.9% | 14.4% | 0% | 31.6% | 10.7% | 12.6% | 3.6% | 30.7% | 22.8% | 0% | 30% | 13.2% | 9.1%
5 | CCOCCOC(=O)/C(C#N)=C(/NCC1CCOC1)SC (configuration not stated) | 0% | 50.5% | -9.6% | 22.1% | 43.3% | 21.4% | 4.2% | 25% | 0% | 5.7% | 0% | 0% | 21.1% | 27.3%
6 | CCOCCOC(=O)/C(C#N)=C(/C)NCC1CCOC1 (configuration not stated) | 0% | 52.3% | -6.6% | 12.6% | 29.5% | 35.7% | 5.4% | 12.5% | 0% | 31.4% | 7.5% | 0% | 18.4% | 27.3%
7 | CCOCCOC(=O)/C(C#N)=C(/C)NCc1ccoc1 | 0% | 49.8% | -18.6% | 21.1% | 37.1% | 0% | 20.4% | 44.6% | 0% | 22.8% | 6.8% | 33.3% | 36.8% | 13.6%
8 | CCOCCOC(=O)/C(C#N)=C(/CC)NCc1ccoc1 | 0% | 33.8% | 23.4% | 11.6% | 23.3% | 10.7% | 0% | 35.7% | 0% | 0% | 2.3% | 33.3% | 26.3% | 4.5%
